# Screening results from PubChem BioAssay.
# Only some compounds are listed: those with a hit (about 3.6% of all), similar ones and a draw of the others.
# BB579 growth dn = chemicals that inhibit yeast BB579 growth in restrictive medium (lifespan-shortening candidates); S. cerevisiae BB579 growth, OD615, 48 h; inhibition, % at 10 µM; hit rate 0.51% among 140,000; AID 804;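 active means inhibition above a set limit, 3 SD over the mean compound inhibition, cut at about 44% in these data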
#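 Assay system – yeast BB579 (DeaD) · Dosing – single compound dose of 10 µM, 0.25% DMSO final · Detection – OD615 turbidity measurement · Buffer or medium – CSMM-D restrictive synthetic medium containing dextrose (glucose) · Benchmarks – positive control amphotericin B 10 µg/mL · Incubation – 48 h exposure, 30 °C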
# Measles CPE = protection of cells from measles virus. Measles virus-infected cells, CPE protection, absorbance. protection (pct of control), % at 4 µM. hit rate 1.5% among 140,000. AID 841; in the data active means protection mostly above about 24%, no sharp cut-off; inactive means mostly below about 26%
# Yeast life ext = yeast lifespan extension | S. cerevisiae growth with nicotinamide, OD615; deaD strain in restrictive glucose medium | hit rate 0.68% among 130,000 | inhibition of the nicotinamide effect, % at 10 µM;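 active means inhibition above a set limit, placed 3 SD over the median of all compounds, cut at about 26% in these data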;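 further: 0% = nicotinamide-treated wells and 100% = cells grown without nicotinamide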
#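 Measured by: optical density (absorbance) at 615 nm; System: modified budding yeast, DeaD strain; Medium: restrictive CSMM-D dextrose medium; Timing: 4 h preincubation then 48 h treatment at 30 °C.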
# RAM network inh = yeast RAM network inhibition; S. cerevisiae dse1pr::URA3 reporter, 5-FOA growth OD615, 2 d; analog-sensitive cbk1-as2 kinase mutant strain; inhibition, % at 50 µM; hit rate 1.8% among 190,000; AID 868;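 active means inhibition above a set limit, 3 SD over mean compound inhibition, cut at about 8.4% in these data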;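 further: 0% = DMSO-only wells with no growth and 100% = 10 µM 1-NA-PP1 full growth; inhibition rescues growth on 5-FOA so higher OD means more RAM inhibition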
# * = called active by the depositor; · = not tested or not shown.
SMILES,BB579 growth dn,Measles CPE,Yeast life ext,RAM network inh
CN(C)c1ccc(NC(=O)c2sc(SCC(=O)Nc3ccc(Br)cc3)nc2N)cc1,-43,16,0,8.7*
CCCNS(=O)(=O)c1cccc(C(=O)NC2CCCc3ccccc32)c1 (configuration not stated),-56,41*,0,0
Cn1cnnc1Sc1ccc(/C=C/C(=O)c2ccc(O)cc2)cc1[N+](=O)[O-],·,·,·,8.4*
FC(F)(F)c1cc(-c2ccc3c(c2)OCO3)nc(NCc2ccco2)n1,-32,66*,-17,5
O=C1CC(c2ccccc2)n2nc(N3C(=O)CCC3=O)nc2N1 (configuration not stated),9,52*,-7,2
O=C(O/N=C\c1ccc(N2CCCCC2)c([N+](=O)[O-])c1)c1cccc(Cl)c1,-48,13,-5,11*
O=C(c1ccccc1)n1nc(-c2ccccc2)nc1NCc1ccco1,-12,19,-7,10*
COc1ccc(NC(=O)Cc2c(SC)c3ccccc3n2Cc2ccccc2)cc1,-32,6,-2,1
COCCn1c(C)cc(C(=O)CSc2cc(C)c3ccc(OC)cc3n2)c1C,-45,8,6,5
Cc1cc2sc3ccccc3c(=O)c2c(C)c1O,·,·,·,1
Oc1cccc(C=NCc2ccccc2)c1O,98*,12,-19,-2
COC(=O)c1nc(-c2ccccc2)oc1N1CCOCC1,·,·,·,1
Cc1ccc(NC(=O)c2cccs2)cc1,-15,2,-7,0
O=Nc1ccc(NOC(=O)c2ccccc2Br)cc1,-32,28*,-2,3
CC1=NN(c2ccccc2)C(=O)/C1=C\C=C1/N(C)c2ccccc2C1(C)C,10,11,-8,-1
O=C(CSc1nnc(COc2ccc(Cl)cc2)o1)OC1CCCCC1,-54,0,0,1
CCC(=O)N1CCc2cc(S(=O)(=O)N3CCc4ccccc4C3)ccc21,-12,28*,-6,4
O=C(O)c1nccnc1C(=O)NCCc1c[nH]c2ccccc12,·,·,·,0
CC(C)c1noc2ncc(C(=O)c3cc(Cl)cc(Cl)c3O)cc12,-22,4,64*,0
CCN(CC)c1ccc(NC(=O)c2ccccc2)cc1S(=O)(=O)Nc1ccccc1OC,-10,45*,-2,1
COC(=O)Cc1ccc(NC(=S)Nc2cccc(C)n2)cc1,·,·,·,4
O=[N+]([O-])c1ccc(Cl)c(S(=O)(=O)N2CCCCCC2)c1,57*,9,5,1
COc1ccc(C2CC(c3ccccc3)=NN2c2ccc(S(N)(=O)=O)cc2)cc1 (configuration not stated),·,·,·,9.3*
Cc1ccsc1C1Nc2ccc3ncccc3c2C2=C1C(=O)CC(C)(C)C2 (configuration not stated),-48,6,-7,1
CCOP(=O)(OCC)C(Nc1ccc(OC)cc1)c1ccco1 (configuration not stated),·,·,·,1
SMILES,BB579 growth dn,Measles CPE,Yeast life ext,RAM network inh
CCc1cccc(CC)c1NC(=O)C1SC(=Nc2ccccc2C)C(c2nc3ccccc3s2)=C1N (configuration not stated),-75,3,-1,8.8*
CN(C)c1ccc(/C=N/NC(N)=S)cc1[N+](=O)[O-],·,·,·,2
CC(NC(=O)CCc1nnc(CCCc2ccccc2)o1)c1ccccc1 (configuration not stated),·,·,·,1
Cc1n[nH]c(=O)n1-c1cccc(C(F)(F)F)c1,-10,11,75*,3
O=C(NC(=S)NNC(=O)c1ccc(Cl)cc1Cl)c1cccnc1,-6,12,44*,-1
COc1ccccc1Nc1nc2nonc2nc1N1CCC(C)CC1,-20,78*,3,6
CCc1ccccc1N/C(=N\S(=O)(=O)c1ccccc1)C(F)(F)F,-6,15,30*,2
Cc1nn(Cc2c(Cl)cccc2Cl)c(C)c1NC(=O)c1cc(C(C)C)on1,-90,52*,-3,5
COc1ccccc1NC(=O)CNc1ccc(F)c(Cl)c1,-17,19,-6,0
COc1ccc(Cn2c(-c3ccc(C)cc3)nc3c(c(=O)c4ccccc4n3C)c2=O)cc1,-28,17,5,9.9*
CCC(C)(C)NC(=O)C(c1ccc(OC)cc1)N(Cc1cccs1)C(=O)CCC(=O)Nc1cc(C)on1 (configuration not stated),-17,10,·,0
COc1ccccc1C(=O)OCC(=O)Nc1ccc(Cl)cn1,·,·,·,5
Cc1ccc2nc(-c3ccc(NC(=O)CCN4C(=O)c5ccccc5C4=O)cc3)sc2c1,-33,13,-6,3
Cc1c(NC(=S)SCc2ccccc2)c(=O)n(-c2ccccc2)n1C,·,·,·,3
CCc1c(C(=O)NCCc2ccc(OC)c(OC)c2)[nH]c(C)c1C(C)=O,-28,4,47*,0
COC(=O)c1ccc(Cn2c(O)c(N=O)c3ccccc32)o1,-10,66*,-2,0
CC(C)(C)c1ccccc1NC(=S)NC1CCCCC1,·,·,·,6
CN(c1ccccc1)c1ccc(/C=C/[N+](=O)[O-])cc1,100*,0,-11,6
O=C(Nc1ccccc1SCC1CSc2nc3ccccc3c(=O)n21)c1cccc(Cl)c1 (configuration not stated),-23,36*,-12,0
COc1ccc(Cc2nnc(SCC(=O)c3ccc(OC)cc3)o2)cc1,-81,5,-6,8
COCC(=O)OCC(=O)Nc1ccc(Cl)cc1[N+](=O)[O-],·,·,·,1
COc1cccc(/C=C/C(=O)Nc2ccc3nc4n(c(=O)c3c2)CCCC4)c1OC,·,·,·,3
CCOC(=O)Cc1csc(NC(=O)CC)n1,-33,7,-6,0
COc1ccc(CC2SC(=Nc3ccc(F)cc3)NC2=O)cc1 (configuration not stated),·,·,·,3
COC(=O)c1sccc1N/N=C/c1cccc(Oc2ccccc2)c1,-79,18,5,8.5*
SMILES,BB579 growth dn,Measles CPE,Yeast life ext,RAM network inh
Cc1cccc(OCCn2nc(C(=O)O)c3ccccc3c2=O)c1,-20,14,-5,4
O=C1NN(c2ccc(F)cc2)C(=O)/C1=C/c1cccs1,·,·,·,2
Cc1ccc2nc(C)cc(C(=O)Nc3nccs3)c2c1,·,·,·,1
O=C(Nc1nccs1)c1cc(-c2ccccc2)nc2ccccc12,-21,40*,-5,5
O=C1C(=C(O)c2ccccc2)C(=O)c2ccccc21,-40,13,42*,-1
O=C(NNC(=O)C1CC(c2cccnc2)=NO1)Nc1ccccc1F (configuration not stated),·,·,·,0
Cc1c(NC(=O)C2CCN(S(=O)(=O)c3ccc(Cl)cc3)CC2)c(=O)n(-c2ccccc2)n1C,-46,62*,-8,1
O=C(N/N=C/c1ccccc1Cl)c1nc2ccc([N+](=O)[O-])cc2c(=O)[nH]1,·,·,·,10*
O=C(O)CCCNS(=O)(=O)c1ccc2ccccc2c1,-41,21,-15,2
CCO/C=C1\C(=O)N(c2ccccc2)C(=O)c2ccccc21,-46,3,-13,1
CCCN(CCC)CC(O)CN1C(=O)NC(C)(C)C1=O (configuration not stated),·,·,·,1
COc1cc(/C=C/C(=O)NCCn2c(C)cc3ccccc32)cc(OC)c1OC,-16,4,-3,9.7*
